Shown are actives, neighbours in structure and some others; about 1.9% of the full set was active somewhere.
RAD54 branch: blocks human RAD54 Holliday junction branch migration. Q92698. FAM/BHQ fluorescence. inhibition, % at 10.4 µM. 360,000 tested, 0.14% active. AID 602329;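 active = mean normalized replicate activity at least 40 and at least half of replicates scoring 40 or more; inconclusive = only one of the two criteria met; inactive = mean below 40 and under half of replicates reaching 40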;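 also: inhibitors cause a drop in the FAM fluorescence signal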
PglD DTNB: PglD (C. jejuni) enzyme inhibition | inhibition, % at 12.5 µM | 360,000 tested, 0.098% active | purified PglD enzyme, DTNB colorimetric CoA detection; in the data active = inhibition above about 16%, passing the limit was not always enough; inconclusive = no clear call, values can overlap the other calls
rRNA inh HTS: inhibits bacterial ribosomal RNA function over humanized ribosomes. 350,000 tested, 1.6% active. GFP signal change (wild-type ribosome), % (test concentration not listed). E. coli WT GFP vs humanized-ribosome RFP mutants, fluorescence, 24 h; hits give low values; DMSO median 0, no signal -100;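 active = significant combined selectivity score with lowered wild-type GFP, culture density cut under 30%, mutant RFP and density less affected; inactive = any of these conditions unmet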
Cneo AK release: Cryptococcus neoformans lysis via adenylate kinase release; C. neoformans lysis, adenylate kinase release luminescence, 4 h; normalised: neutral wells 0, clomiphene wells 100; 360,000 tested, 0.2% active; AID 651654; lysis activity, % at 15 µM;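 active = mean lysis activity across replicates of at least 80%, whatever share of replicates individually reach that level; inactive = mean lysis activity below 80%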
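Material – log-phase Cryptococcus neoformans yeast cells · Input – 5 × 10^6 yeast cells/mL · Medium – fresh YPD growth medium · Doses – single compound concentration per well · Timing – static 4 h at 37 °C with compound, 1 h detection · Detection – adenylate kinase release luminescence · Read-out – signal increase indicating cell lysis · Control set – Clomiphene as positive lysis control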
RAD52 anneal inh: RAD52 (human) annealing inhibition | P43351 | recombinant RAD52 DNA annealing, FRET fluorescence | inhibition, % at 18.7 µM | 360,000 tested, 0.46% active | AID 651710;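 active = every replicate showing at least 50% inhibition; inconclusive = mean inhibition at least 50% but not in every replicate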
Target sequence (P43351 whole entry, looked up): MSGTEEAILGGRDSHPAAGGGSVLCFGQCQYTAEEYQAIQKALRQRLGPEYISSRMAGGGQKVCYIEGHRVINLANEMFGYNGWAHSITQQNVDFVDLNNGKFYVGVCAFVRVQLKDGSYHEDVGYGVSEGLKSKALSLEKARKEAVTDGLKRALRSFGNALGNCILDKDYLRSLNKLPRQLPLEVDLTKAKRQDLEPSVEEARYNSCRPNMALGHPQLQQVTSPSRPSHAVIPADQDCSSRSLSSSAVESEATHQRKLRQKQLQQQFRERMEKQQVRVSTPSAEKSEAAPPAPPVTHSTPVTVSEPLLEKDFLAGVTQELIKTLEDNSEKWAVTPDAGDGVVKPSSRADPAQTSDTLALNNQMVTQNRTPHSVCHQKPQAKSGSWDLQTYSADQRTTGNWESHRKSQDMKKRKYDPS
RAD52 DNA ctr: binds DNA, flagging false RAD52 inhibitor hits | shares compounds with RAD52 anneal inh | Salmon sperm DNA/acridine orange FP displacement, DNA binding | 1,000 tested, 8% active | AC50, µM;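 active = fitted half-maximal concentration for signal loss at or below twice the highest dose tested, in every separate run, actives reach about 64 µM in these data; inconclusive = runs disagree, or flat partial signal loss, or poor fit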
Large screens that a line does not name were inactive (follow-up assays come after a bar, where shown); ! = repeats disagree.

Cc1ccc(C(=O)COC(=O)C(C)N2C(=O)C3C4CCC(C4)C3C2=O)cc1 (stereo not given)	none
Cc1ccc(S(=O)(=O)Nc2ccc3c(c2)C(=O)N([C@@H](C)CO)C[C@@H](C)[C@@H](CN(C)C(=O)c2ccncc2)OCCCC[C@H](C)O3)cc1	none (no result: RAD52 anneal inh)
COc1cc(/C=C/c2cc[n+](C)cc2)ccc1OCC(=O)Nc1ccc(Cl)c(Cl)c1	RAD52 anneal inh 69 | RAD52 DNA ctr inactive
COc1ccc(-c2csc(N(CCCN(C)C)C(=O)c3ccccc3Cl)n2)cc1	RAD52 anneal inh 53.2 | RAD52 DNA ctr inactive
C#CCOCCOCCOCCNc1nc(N2CCN(C(=O)C([C@@H](C)O)n3cc([C@@H](N)CCCCN)nn3)CC2)nc(N2CCN(C(=O)[C@H](CCCCN)n3cc([C@@H](N)[C@H](C)CC)nn3)CC2)n1 (stereo not given in full)	RAD52 anneal inh 72 | RAD52 DNA ctr inactive
C[C@@H]1CN([C@H](C)CO)C(=O)Cc2cc(NC(=O)CCN3CCOCC3)ccc2O[C@@H]1CN(C)C(=O)Nc1ccccc1	none (no result: RAD54 branch, Cneo AK release, RAD52 anneal inh)
O=C(NC1CC1)c1cc(-c2ccc(Br)cc2)nc2ccccc12	none
COc1ccc2nc(N(CCN(C)C)C(=O)c3ccc4ccccc4c3)sc2c1	RAD52 anneal inh 54 | RAD52 DNA ctr inactive
CCN(c1ccccc1)S(=O)(=O)c1ccc(C(=O)N(CCCN(C)C)c2nc3cc4c(cc3s2)OCO4)cc1	RAD52 anneal inh 66 | RAD52 DNA ctr inactive
COc1ccc(-c2nc3c(C(=O)NCCN(C)C)cccc3c3ccccc23)cc1	RAD52 anneal inh 101 (no result: RAD54 branch, PglD DTNB, Cneo AK release) | RAD52 DNA ctr inconclusive
O=C1/C(=C\c2ccccc2)CN(C(=O)CCN2CCCCC2)C/C1=C/c1ccccc1	RAD52 anneal inh 55 (no result: RAD54 branch, PglD DTNB, Cneo AK release) | RAD52 DNA ctr inactive
CN(Cc1ccccc1)c1cc2c(c3c1ccn3C)C1CCC2C1 (stereo not given)	RAD52 anneal inh 58 | RAD52 DNA ctr inactive
O=C(NCC[C@@H]1CC[C@@H](NC(=O)C2CCOCC2)[C@H](CO)O1)c1ccc(F)cc1	none
CN1CCN(CCCCC(=O)c2ccccc2)CC1	none (no result: rRNA inh HTS, RAD52 anneal inh)
C[C@H](CO)N1C[C@H](C)[C@@H](CN(C)Cc2ccc(-c3ccccc3)cc2)Oc2c(NC(=O)CCC(F)(F)F)cccc2C1=O	none (no result: RAD54 branch, PglD DTNB, Cneo AK release, RAD52 anneal inh)
O=C(Cn1nc(C(F)F)cc1C(F)F)NNC(=S)Nc1ccc(F)cc1	none (no result: rRNA inh HTS, RAD52 anneal inh)
CC(C)NC(=O)N(C)C[C@@H]1OCCCC[C@H](C)Oc2ccc(NC(=O)C3CCCCC3)cc2C(=O)N([C@@H](C)CO)C[C@H]1C	none
CN(C)CCOC(=O)c1ccc2[nH]c3c(c2c1)CSCC3	RAD52 anneal inh 99 (no result: RAD54 branch, PglD DTNB, Cneo AK release) | RAD52 DNA ctr inactive
CCOc1cc2[nH]c(=S)n(Cc3ccc(C(=O)NCCCOC)cc3)c(=O)c2cc1OCC	none
CCN(CC)CC(O)Cn1c2ccccc2c2ccccc21 (stereo not given)	none (no result: rRNA inh HTS, RAD52 anneal inh)
Cc1c(CCOC(=O)c2cc([N+](=O)[O-])cc([N+](=O)[O-])c2)sc[n+]1CC(=O)c1ccccc1	RAD54 branch inconclusive
CCOC(=O)CS(=O)(=O)c1nc(-c2ccc(F)cc2)cc(C(F)(F)F)n1	none (no result: rRNA inh HTS, RAD52 anneal inh)
CN1CCN(C2Cc3cc(Cl)ccc3Sc3cc(F)ccc32)CC1 (stereo not given)	RAD52 anneal inh 54 (no result: RAD54 branch, PglD DTNB, Cneo AK release) | RAD52 DNA ctr inactive
CN(CCc1ccccc1)c1cc2c(c3c1ccn3C)C1CCC2C1 (stereo not given)	RAD52 anneal inh 64 | RAD52 DNA ctr inactive
NCCOc1ccccc1OCCN	RAD52 anneal inh 58.3 | RAD52 DNA ctr inactive
COc1cccc(OCC(O)CN2CCN(CCN3C(=O)c4cccc5cccc(c45)C3=O)CC2)c1 (stereo not given)	RAD52 anneal inh 91 (no result: RAD54 branch, PglD DTNB, Cneo AK release) | RAD52 DNA ctr inconclusive
CN(C)CCN(C(=O)c1ccc2ccccc2c1)c1nc2cc3c(cc2s1)OCCO3	RAD52 anneal inh 69 | RAD52 DNA ctr inactive
CC[C@H]1C/C=C\C[C@H](C(C)C)NC(=O)CCC(=O)N1	none (no result: RAD54 branch, PglD DTNB, Cneo AK release, RAD52 anneal inh)
CCN1CCN(Cc2ccc(NC(=O)c3cc(NC(=O)c4cnnc5ccccc45)cc(OC)c3)cc2C(F)(F)F)CC1	RAD52 anneal inh 70! | RAD52 DNA ctr inactive

Screens from PubChem BioAssay.
